Experimental data reported in ChEMBL document CHEMBL3779767, “Identification of potent and selective MTH1 inhibitors” (Bioorg Med Chem Lett, 2016).
The source made the active and inactive calls. The rule behind the calls is not given here.

Tests used:
[1] = target: RAC-beta serine/threonine-protein kinase (Homo sapiens) (UniProt P31751); test: Inhibition of partial length human AKT2 expressed in bacterial system at 1 uM
In short: (§1)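 Single-point screen within a 97-kinase profiling panel, with the test compound at 1 µM.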

[2] = target: Serine/threonine-protein kinase B-raf (Homo sapiens) (UniProt P15056); test: Inhibition of partial length human BRAF expressed in mammalian system at 1 uM; in short: as §1
Serine/threonine-protein kinase B-raf (Homo sapiens), sequence (P15056 whole entry): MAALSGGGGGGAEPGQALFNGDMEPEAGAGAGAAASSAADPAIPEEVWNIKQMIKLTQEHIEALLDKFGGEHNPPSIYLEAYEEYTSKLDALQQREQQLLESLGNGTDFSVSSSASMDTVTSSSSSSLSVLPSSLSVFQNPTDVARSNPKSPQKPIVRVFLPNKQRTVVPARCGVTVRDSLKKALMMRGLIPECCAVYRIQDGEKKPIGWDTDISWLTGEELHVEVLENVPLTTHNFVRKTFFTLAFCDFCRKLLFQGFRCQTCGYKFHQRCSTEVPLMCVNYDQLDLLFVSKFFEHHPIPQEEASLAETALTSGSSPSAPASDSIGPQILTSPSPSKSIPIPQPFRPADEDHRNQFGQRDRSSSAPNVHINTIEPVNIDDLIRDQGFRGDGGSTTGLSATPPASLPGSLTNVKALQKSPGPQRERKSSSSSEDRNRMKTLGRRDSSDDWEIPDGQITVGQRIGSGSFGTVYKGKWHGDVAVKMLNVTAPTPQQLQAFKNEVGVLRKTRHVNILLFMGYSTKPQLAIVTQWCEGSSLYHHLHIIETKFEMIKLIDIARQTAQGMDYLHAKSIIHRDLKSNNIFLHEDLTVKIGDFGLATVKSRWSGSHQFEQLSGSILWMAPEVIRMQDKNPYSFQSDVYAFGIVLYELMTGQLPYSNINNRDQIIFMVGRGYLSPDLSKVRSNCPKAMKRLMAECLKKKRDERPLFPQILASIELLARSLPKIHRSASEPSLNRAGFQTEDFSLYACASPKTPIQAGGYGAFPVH

[3] = system: Serine/threonine-protein kinase B-raf (Homo sapiens), P15056 [V600E]; test: Inhibition of partial length human BRAF V600E mutant expressed in mammalian system at 1 uM; in short: as §1
Serine/threonine-protein kinase B-raf (Homo sapiens), P15056 [V600E], sequence (P15056 whole entry V600E): as the sequence (P15056 whole entry) above, with V600E counted along it

[4] = target: Serine/threonine-protein kinase Chk1 (Homo sapiens) (UniProt O14757); test: Inhibition of partial length human CHEK1 expressed in bacterial system at 1 uM; in short: as §1
Serine/threonine-protein kinase Chk1 (Homo sapiens), sequence (O14757 whole entry): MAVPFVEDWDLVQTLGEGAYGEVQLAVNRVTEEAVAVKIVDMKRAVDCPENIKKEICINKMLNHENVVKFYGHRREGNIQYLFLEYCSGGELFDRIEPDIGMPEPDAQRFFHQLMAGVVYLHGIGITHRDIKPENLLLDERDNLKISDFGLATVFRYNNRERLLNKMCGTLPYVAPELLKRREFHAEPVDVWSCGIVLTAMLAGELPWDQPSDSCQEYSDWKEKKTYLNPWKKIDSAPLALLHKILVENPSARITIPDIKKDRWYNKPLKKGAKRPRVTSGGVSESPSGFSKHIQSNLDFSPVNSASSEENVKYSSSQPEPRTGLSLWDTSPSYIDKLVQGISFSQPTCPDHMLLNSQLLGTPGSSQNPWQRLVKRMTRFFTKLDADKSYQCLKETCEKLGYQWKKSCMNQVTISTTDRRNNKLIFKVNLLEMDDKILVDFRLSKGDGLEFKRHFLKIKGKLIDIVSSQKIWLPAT

[5] = target: Glycogen synthase kinase-3 beta (Homo sapiens) (UniProt P49841); test: Inhibition of partial length human GSK3beta expressed in mammalian system at 1 uM; in short: as §1
Glycogen synthase kinase-3 beta (Homo sapiens), sequence (P49841 whole entry, looked up): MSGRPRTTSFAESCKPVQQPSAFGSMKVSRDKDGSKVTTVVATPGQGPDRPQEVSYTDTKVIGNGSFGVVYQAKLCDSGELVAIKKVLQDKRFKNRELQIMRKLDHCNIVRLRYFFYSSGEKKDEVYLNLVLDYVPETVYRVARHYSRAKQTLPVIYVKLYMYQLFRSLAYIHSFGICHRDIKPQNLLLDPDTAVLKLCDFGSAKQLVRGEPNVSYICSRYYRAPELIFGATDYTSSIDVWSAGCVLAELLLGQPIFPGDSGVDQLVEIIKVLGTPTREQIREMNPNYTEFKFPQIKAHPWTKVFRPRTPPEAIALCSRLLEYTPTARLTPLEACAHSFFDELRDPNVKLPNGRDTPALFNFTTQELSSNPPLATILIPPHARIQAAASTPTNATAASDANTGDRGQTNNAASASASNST

[6] = target: Mast/stem cell growth factor receptor Kit (Homo sapiens) (UniProt P10721); test: Inhibition of partial length human KIT expressed in bacterial system at 1 uM
Mast/stem cell growth factor receptor Kit (Homo sapiens), sequence (P10721 whole entry): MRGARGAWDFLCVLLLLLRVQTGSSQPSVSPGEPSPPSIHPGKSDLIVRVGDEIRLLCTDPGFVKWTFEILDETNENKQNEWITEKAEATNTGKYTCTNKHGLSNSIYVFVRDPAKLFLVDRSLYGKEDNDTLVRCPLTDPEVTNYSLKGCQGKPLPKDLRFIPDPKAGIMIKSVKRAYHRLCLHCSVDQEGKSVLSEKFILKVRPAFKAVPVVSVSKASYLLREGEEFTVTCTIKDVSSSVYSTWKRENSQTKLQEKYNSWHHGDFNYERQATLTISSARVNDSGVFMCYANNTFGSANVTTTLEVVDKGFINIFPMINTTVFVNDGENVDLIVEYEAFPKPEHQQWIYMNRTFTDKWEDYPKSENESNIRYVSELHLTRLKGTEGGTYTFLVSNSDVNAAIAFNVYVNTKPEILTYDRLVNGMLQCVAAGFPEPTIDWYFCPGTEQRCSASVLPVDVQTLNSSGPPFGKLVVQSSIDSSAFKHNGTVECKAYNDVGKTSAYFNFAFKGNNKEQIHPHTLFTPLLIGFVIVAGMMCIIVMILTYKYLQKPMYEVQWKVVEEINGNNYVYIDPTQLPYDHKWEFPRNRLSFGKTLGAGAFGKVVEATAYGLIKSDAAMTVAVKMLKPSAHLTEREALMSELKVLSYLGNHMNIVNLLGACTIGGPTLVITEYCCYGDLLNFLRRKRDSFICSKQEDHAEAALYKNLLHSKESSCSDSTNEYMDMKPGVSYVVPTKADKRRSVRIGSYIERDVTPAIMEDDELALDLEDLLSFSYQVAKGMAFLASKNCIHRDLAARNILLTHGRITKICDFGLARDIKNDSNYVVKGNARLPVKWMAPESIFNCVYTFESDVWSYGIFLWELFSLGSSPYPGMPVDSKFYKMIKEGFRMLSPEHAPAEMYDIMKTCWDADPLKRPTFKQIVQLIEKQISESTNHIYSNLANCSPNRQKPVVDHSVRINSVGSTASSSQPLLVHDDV
In short: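 Single-concentration screen at 1 µM test concentration, run as part of a commercial binding/activity profiling panel covering 97 kinases.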

[7] = target: Dual specificity mitogen-activated protein kinase kinase 2 (Homo sapiens) (UniProt P36507); test: Inhibition of partial length human MEK2 expressed in mammalian system at 1 uM
Dual specificity mitogen-activated protein kinase kinase 2 (Homo sapiens), sequence (P36507 whole entry): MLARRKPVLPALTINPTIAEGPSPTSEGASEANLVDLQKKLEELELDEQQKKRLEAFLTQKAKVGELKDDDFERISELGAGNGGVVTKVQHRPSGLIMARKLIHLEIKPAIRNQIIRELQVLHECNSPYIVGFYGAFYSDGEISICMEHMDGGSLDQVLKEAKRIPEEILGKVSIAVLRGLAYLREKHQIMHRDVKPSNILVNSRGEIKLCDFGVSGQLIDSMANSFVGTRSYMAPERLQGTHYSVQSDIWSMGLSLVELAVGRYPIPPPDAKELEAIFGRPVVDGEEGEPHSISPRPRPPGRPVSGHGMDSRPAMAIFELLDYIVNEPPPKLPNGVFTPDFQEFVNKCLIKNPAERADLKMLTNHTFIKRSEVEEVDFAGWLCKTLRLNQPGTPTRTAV
In short: (§2)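 Single-concentration screen across a panel of 97 kinases, with the test compound at 1 uM.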

[8] = target: Serine/threonine-protein kinase pim-1 (Homo sapiens) (UniProt P11309); test: Inhibition of partial length human PIM1 expressed in bacterial system at 1 uM; in short: as §2
Serine/threonine-protein kinase pim-1 (Homo sapiens), sequence (P11309 whole entry, looked up): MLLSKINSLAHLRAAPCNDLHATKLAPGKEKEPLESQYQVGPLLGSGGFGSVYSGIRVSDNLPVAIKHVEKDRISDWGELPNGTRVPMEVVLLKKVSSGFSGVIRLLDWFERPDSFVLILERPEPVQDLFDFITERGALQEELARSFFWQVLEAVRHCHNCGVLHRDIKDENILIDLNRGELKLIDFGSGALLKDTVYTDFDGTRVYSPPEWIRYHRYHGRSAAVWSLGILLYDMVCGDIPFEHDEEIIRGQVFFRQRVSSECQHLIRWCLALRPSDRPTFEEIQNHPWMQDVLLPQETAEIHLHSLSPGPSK

[9] = target: cAMP-dependent protein kinase catalytic subunit alpha (Homo sapiens) (UniProt P17612); test: Inhibition of partial length human PKACalpha expressed in bacterial system at 1 uM; in short: as §2
[10] = target: Serine/threonine-protein kinase PLK3 (Homo sapiens) (UniProt Q9H4B4); test: Inhibition of partial length human PLK3 expressed in mammalian system at 1 uM; in short: as §2
Serine/threonine-protein kinase PLK3 (Homo sapiens), sequence (Q9H4B4 whole entry, looked up): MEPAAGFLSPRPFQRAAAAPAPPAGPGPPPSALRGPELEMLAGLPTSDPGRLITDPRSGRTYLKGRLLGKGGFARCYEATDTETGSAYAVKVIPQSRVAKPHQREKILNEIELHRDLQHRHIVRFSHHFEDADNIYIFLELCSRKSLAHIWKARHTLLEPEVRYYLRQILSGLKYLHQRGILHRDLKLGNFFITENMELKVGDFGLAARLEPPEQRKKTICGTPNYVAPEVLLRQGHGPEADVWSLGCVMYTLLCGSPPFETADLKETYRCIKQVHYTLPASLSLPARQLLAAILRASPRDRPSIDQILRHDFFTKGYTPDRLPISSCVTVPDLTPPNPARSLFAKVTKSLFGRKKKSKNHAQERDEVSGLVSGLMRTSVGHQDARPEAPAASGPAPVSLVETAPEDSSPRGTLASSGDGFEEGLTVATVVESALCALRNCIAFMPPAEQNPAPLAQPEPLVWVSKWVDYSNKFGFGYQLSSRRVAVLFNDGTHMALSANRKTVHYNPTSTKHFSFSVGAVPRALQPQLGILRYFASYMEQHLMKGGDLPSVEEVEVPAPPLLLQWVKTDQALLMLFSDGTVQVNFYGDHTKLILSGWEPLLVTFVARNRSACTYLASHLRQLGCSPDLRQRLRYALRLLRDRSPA

[11] = Half life in rat plasma; assay type: ADME, cell-free
In short: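 Plasma stability was measured in human and rat plasma, with half-life reported in hours.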

[12] = Fraction unbound in human plasma; assay type: ADME, cell-free
MDA-MB-231 [13] = test: Antiproliferative activity against human MDA-MB-231 cells assessed as change in phenotypic response measured after prolonged treatment; assay type: functional, cell-based
MDA-MB-231 [14] = test: Antiproliferative activity against human MDA-MB-231 cells assessed as change in phenotypic response up to 50 uM; assay type: functional, cell-based

RAC-beta serine/threonine-protein kinase (Homo sapiens), sequence (P31751 whole entry): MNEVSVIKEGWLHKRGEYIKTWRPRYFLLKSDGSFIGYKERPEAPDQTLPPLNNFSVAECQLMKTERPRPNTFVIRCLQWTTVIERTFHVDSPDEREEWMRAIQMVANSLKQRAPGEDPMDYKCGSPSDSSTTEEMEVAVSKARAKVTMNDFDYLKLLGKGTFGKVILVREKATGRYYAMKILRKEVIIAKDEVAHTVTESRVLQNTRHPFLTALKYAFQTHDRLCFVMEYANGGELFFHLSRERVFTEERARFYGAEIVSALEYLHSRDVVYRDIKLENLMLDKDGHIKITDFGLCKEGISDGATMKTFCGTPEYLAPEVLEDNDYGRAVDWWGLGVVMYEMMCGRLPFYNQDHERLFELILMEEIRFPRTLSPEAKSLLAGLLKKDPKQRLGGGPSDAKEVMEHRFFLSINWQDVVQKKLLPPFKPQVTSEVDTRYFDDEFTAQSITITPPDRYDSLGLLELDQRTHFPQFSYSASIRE

Which results are given for `Cc1cnc(N)nc1OCC(C)(C)CO`?
inhibition [1]: inactive; inhibition [2]: inactive; inhibition [3]: inactive; inhibition [4]: inactive; inhibition [5]: inactive; inhibition [6]: inactive; inhibition [7]: inactive; inhibition [8]: inactive; inhibition [9]: inactive; inhibition [10]: inactive; half-life [11]: 3.58 days; fraction unbound [12]: 0.46; Activity (MDA-MB-231 [13]): inactive; Activity (MDA-MB-231 [14]): inactive
